Laboratory results published in PMC10843616 (European journal of medicinal chemistry, 2023).
Where two headings read alike, the source gives them in different places. Each block holds one compound with its values, some of them ahead of it.

Assays:
[1] = test system: bloodstream forms of T. brucei brucei (strain 427); experiment: T. b. brucei growth inhibition, Alamar blue assay; format: cell-based, Trypanosoma brucei brucei; conditions: Hep G2 CC50 / T.b.b EC50
[2] = test system: Bloodstream forms of T. b. gambiense (130R); experiment: T. b. gambiense growth inhibition, resazurin assay; format: cell-based, Trypanosoma brucei gambiense; conditions: for SI (CC50/EC50), T.b.g: Hep G2 CC50 / T.b.g EC50
[3] = target: tCatL (trypanosomal cathepsin-L) (Trypanosoma brucei rhodesiense, UniProt Q95PM0); experiment: tCatL inhibition assay; format: biochemical; conditions: at 10 μM after 1 hour
In short: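 Recombinant tCatL was expressed in Pichia pastoris and purified. Inhibition was run by a previously published protocol, with E-64 as the positive control.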

[4] = Human liver microsome stability; format: in vitro ADME; conditions: liver microsomes
[5] = test system: Bloodstream forms of T. b. rhodesiense (STIB 900); experiment: T. b. rhodesiense growth inhibition, resazurin assay; format: cell-based, Trypanosoma brucei rhodesiense; conditions: for SI (CC50/EC50), T.b.r: Hep G2 CC50 / T.b.r EC50
[6] = test system: T. b. brucei AnTat1.1 trypomastigotes expressing Renilla luciferase; experiment: T. b. brucei acute infection mouse efficacy; format: in vivo, BALB/c mice; conditions: 5 consecutive days; for parasite growth in vivo, intraperitoneal: 100 mpk IP; for parasite growth in vivo, oral: 100 mpk oral gavage
[7] = Single-dose pharmacokinetics in mice; format: in vivo, mice (C57BL/6; conditions: male, C57BL/6, mouse, plasma, oral, 5 mg/kg
[8] = test system: T. b. rhodesiense STIB 900-luc; experiment: T. b. rhodesiense acute infection mouse efficacy; format: in vivo, NMRI mice; conditions: four days; for animals surviving to 60 days with no detectable parasitemia: oral
In short: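 Female NMRI mice, five per group, were inoculated i.p. with 1 x 10^4 bloodstream-form STIB 900-luc. Oral gavage started day 3 post-infection for four consecutive days, in PBS with 0.5% hydroxyl-methylcellulose and 0.5% Tween 80. Three mice were infected-untreated controls. Parasitemia was tracked by whole-animal bioluminescence imaging after D-luciferin: twice weekly for two weeks after treatment, then weekly to day 60. Cure meant a day-60 signal not above background.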

T. b. rhodesiense = conditions: 100 mpk once a day; ref as previously reported; cited from earlier work
[9] = 25 mpk; ref as previously reported; cited from earlier work

Structure (SMILES): O=C(N[C@H](/C=C/S(=O)(=O)c1ccccc1)CCc1ccccc1)c1cc(Cl)c([N+](=O)[O-])[nH]1 [Compound 3, (S,E)-4-chloro-5-nitro-N-[5-phenyl-1-(phenylsulfonyl)pent-1-en-3-yl]-1H-pyrrole-2-carboxamide]
SI (CC50/EC50), T.b.b [1]: >5.13

Structure (SMILES): Nc1nc(N)nc(Nc2ccc([As]3SCC(CO)S3)cc2)n1 (stereo not shown) [Melarsoprol, reference compound]
EC50 ([2]; Trypanosoma brucei, GAMBIENSE, 68 h, read-out: T.b.g EC50, 130R, 68 h incubation): 7 ± 3 nM

Structure (SMILES): CC(C)C[C@H](NC(=O)[C@H]1O[C@@H]1C(=O)O)C(=O)NCCCCN=C(N)N [Compound E64, E-64, reference compound]
Percentage inhibition of tCatL [3]: 100%

Structure (SMILES): CS(=O)(=O)CCCNC(=O)c1cccs1 [Compound 16, N-[3-(methylsulfonyl)propyl]thiophene-2-carboxamide]
Percentage inhibition of tCatL [3]: inactive

half-life [4]: 10.8 min
Structure (SMILES): O=C(N[C@H](/C=C/S(=O)(=O)c1ccccc1)CCc1ccccc1)c1ccc([N+](=O)[O-])o1 [Compound 1]

Structure (SMILES): O=C(NC/C=C/S(=O)(=O)c1ccccc1)c1ccc([N+](=O)[O-])s1 [Compound 4, (E)-5-nitro-N-[3-(phenylsulfonyl)allyl]thiophene-2-carboxamide]
SI (CC50/EC50), T.b.b [1]: 3.21
SI (CC50/EC50), T.b.r [5]: 33.47
SI (CC50/EC50), T.b.g [2]: 63.81

Structure (SMILES): CNC(=O)/C=C/CNC(=O)c1ccc([N+](=O)[O-])o1 [Compound 11, (E)-N-[4-(methylamino)-4-oxobut-2-en-1-yl]-5-nitrofuran-2-carboxamide]
SI (CC50/EC50), T.b.b [1]: > 44.38
SI (CC50/EC50), T.b.r [5]: > 340.91
SI (CC50/EC50), T.b.g [2]: > 159.57

Structure (SMILES): CS(=O)(=O)/C=C/CNC(=O)c1ccc([N+](=O)[O-])o1 [Compound 7, (E)-N-[3-(methylsulfonyl)allyl]-5-nitrofuran-2-carboxamide]
parasite growth in vivo, intraperitoneal [6]: ineffective
parasite growth in vivo, oral [6]: reduced parasitemia

Structure (SMILES): CNC(=O)/C=C/CNC(=O)c1ccc([N+](=O)[O-])s1 [Compound 10, (E)-N-[4-(methylamino)-4-oxobut-2-en-1-yl]-5-nitrothiophene-2-carboxamide]
SI (CC50/EC50), T.b.b [1]: > 138.88
SI (CC50/EC50), T.b.r [5]: > 535.71
EC90 ([5]; Trypanosoma brucei, RHODESIENSE|STIB900, read-out: EC90 for T. b. rhodesiense): 210 nM
SI (CC50/EC50), T.b.g [2]: > 576.92
concentration at 2 h [7]: 720 nM
parasite growth in vivo, intraperitoneal [6]: suppressed parasite growth
parasite growth in vivo, oral [6]: suppressed parasite growth
animals surviving to 60 days ([8]; 100 mpk b.i.d, orally): 3 out of 5
animals surviving to 60 days with no detectable parasitemia ([8]; 200 mpk once daily): 4 out of 5
animals surviving to 60 days with no detectable parasitemia ([8]; 200 mpk twice daily): 4 out of 5

Structure (SMILES): O=C(NC/C=C/S(=O)(=O)c1ccccc1)c1ccco1 [Compound 6, (E)-N-[3-(phenylsulfonyl)allyl]furan-2-carboxamide]
SI (CC50/EC50), T.b.b [1]: 34.02

Structure (SMILES): CSc1ccc(OCc2ncc([N+](=O)[O-])n2C)cc1 [fexinidazole]
infected mice treated (cured) (T. b. rhodesiense): 4 out of 4
half-life [9]: 48 min

Structure (SMILES): CNC(=O)CCCNC(=O)c1ccc([N+](=O)[O-])s1 [Compound 17, N-[4-(methylamino)-4-oxobutyl]-5-nitrothiophene-2-carboxamide]
Percentage inhibition of tCatL [3]: inactive

Structure (SMILES): CNC(=O)CCCNC(=O)c1cccs1 [Compound 18, N-[4-(methylamino)-4-oxobutyl]thiophene-2-carboxamide]
Percentage inhibition of tCatL [3]: inactive
